pIC50: −log10 of the molar value. Blank lines part the entries; values can stand above or below the compound they belong to.
Tests used:
[1] = target: Poly [ADP-ribose] polymerase 1 (Homo sapiens, UniProt P09874); assay: Inhibition of human PARP1
[2] = Drug level in mouse brain at 32 mg/kg, po after 0.5 hr; format: ADME, organism-based; parameters: dose 32 mg/kg, route oral; conditions: read-out: Drug uptake
In short: (§1)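 Mice dosed orally at 32 mg/kg (n = 2). Compound levels in brain (µg/g tissue) and plasma (µg/mL) measured by ex vivo assay at 0.5 and 2.0 h after dosing.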

[3] = Drug level in mouse brain at 32 mg/kg, po after 2.0 hrs; format: ADME, organism-based; parameters: dose 32 mg/kg, route oral; conditions: read-out: Drug uptake; in short: as §1
[4] = Drug level in mouse plasma at 32 mg/kg, po after 0.5 hr; format: ADME, organism-based; parameters: dose 32 mg/kg, route oral; in short: as §1
[5] = Drug level in mouse plasma at 32 mg/kg, po after 2.0 hrs; format: ADME, organism-based; parameters: dose 32 mg/kg, route oral; in short: as §1
[6] = Metabolic stability assessed as Intrinsic clearance in mouse liver microsomes after 60 mins
[7] = Metabolic stability assessed as Intrinsic clearance in human liver microsomes after 60 mins

Sequence of Poly [ADP-ribose] polymerase 1 (P09874 whole entry): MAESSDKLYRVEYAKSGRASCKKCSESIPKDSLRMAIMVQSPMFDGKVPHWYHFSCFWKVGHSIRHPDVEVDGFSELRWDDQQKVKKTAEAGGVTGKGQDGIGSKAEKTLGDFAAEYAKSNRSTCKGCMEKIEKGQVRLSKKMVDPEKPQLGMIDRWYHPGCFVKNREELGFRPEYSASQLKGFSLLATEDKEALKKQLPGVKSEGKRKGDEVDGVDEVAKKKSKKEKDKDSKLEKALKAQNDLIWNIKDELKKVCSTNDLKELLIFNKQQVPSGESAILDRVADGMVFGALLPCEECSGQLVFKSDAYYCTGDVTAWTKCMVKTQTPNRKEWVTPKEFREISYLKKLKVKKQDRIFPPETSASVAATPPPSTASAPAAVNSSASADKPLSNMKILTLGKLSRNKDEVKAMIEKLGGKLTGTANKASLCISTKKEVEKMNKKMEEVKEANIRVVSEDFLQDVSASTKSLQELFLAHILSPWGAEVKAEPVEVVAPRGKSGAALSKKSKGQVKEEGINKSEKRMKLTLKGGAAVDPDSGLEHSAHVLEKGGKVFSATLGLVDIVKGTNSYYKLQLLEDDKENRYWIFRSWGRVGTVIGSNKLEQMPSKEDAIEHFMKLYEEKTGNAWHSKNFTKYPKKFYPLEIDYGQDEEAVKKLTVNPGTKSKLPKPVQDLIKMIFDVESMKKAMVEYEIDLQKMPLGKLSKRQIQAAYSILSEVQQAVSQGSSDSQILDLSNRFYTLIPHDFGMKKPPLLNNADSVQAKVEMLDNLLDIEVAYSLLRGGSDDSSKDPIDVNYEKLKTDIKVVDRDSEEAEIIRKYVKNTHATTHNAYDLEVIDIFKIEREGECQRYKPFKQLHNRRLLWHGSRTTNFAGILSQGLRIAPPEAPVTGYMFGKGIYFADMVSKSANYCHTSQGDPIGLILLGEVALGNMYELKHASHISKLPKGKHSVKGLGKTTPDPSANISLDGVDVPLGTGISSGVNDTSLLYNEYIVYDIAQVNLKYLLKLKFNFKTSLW

Compound: O=c1[nH]c(C2=C[C@@H](N3CCC(c4ccccc4)CC3)CC2)nc2c(Cl)cccc12
- pIC50 [1]: 8.06
- concentration at 0.5 h [2]: 19800 ng/g
- concentration at 2 h [3]: 18100 ng/g
- concentration at 0.5 h [4]: 8700 ng/mL
- concentration at 2 h [5]: 4400 ng/mL
- CLint scaled at 1 h [6]: 1160 mL/min/kg
- CLint scaled at 1 h [7]: 22 mL/min/kg

- pIC50 [1]: 7.46
- concentration at 0.5 h [2]: 6700 ng/g
- concentration at 2 h [3]: 12500 ng/g
- concentration at 0.5 h [4]: 13600 ng/mL
- concentration at 2 h [5]: 11300 ng/mL
- CLint scaled at 1 h [6]: 686 mL/min/kg
- CLint scaled at 1 h [7]: 17 mL/min/kg
Compound: O=c1[nH]c(C2=C[C@@H](N3CCC(c4ccc(F)cc4)CC3)CC2)nc2c(Cl)cccc12

Compound: O=c1[nH]c(C2=CC(N3CC=C(c4ccc(F)cc4)CC3)CC2)nc2ccccc12 (configuration not stated)
- pIC50 [1]: 7.74

Compound: O=c1[nH]c(C2=C[C@@H](N3CC=C(c4ccccc4)CC3)CC2)nc2c(Cl)cccc12
- pIC50 [1]: 7.82
- concentration at 0.5 h [2]: 2000 ng/g
- concentration at 2 h [3]: 3000 ng/g
- concentration at 0.5 h [4]: 17100 ng/mL
- concentration at 2 h [5]: 18100 ng/mL

Compound: O=c1[nH]c(C2=C[C@H](N3CC=C(c4ccccc4)CC3)CC2)nc2c(Cl)cccc12
- pIC50 [1]: 6.54

Compound: O=c1[nH]c(C2=CC(N3CC=C(c4ccc(F)cc4)CC3)CC2)nc2c(Cl)cccc12 (configuration not stated)
- pIC50 [1]: 7.44
- concentration at 0.5 h [2]: 400 ng/g
- concentration at 2 h [3]: 900 ng/g
- concentration at 0.5 h [4]: 15200 ng/mL
- concentration at 2 h [5]: 17700 ng/mL
- CLint scaled at 1 h [6]: 1330 mL/min/kg
- CLint scaled at 1 h [7]: 54 mL/min/kg

Compound: O=c1[nH]c([C@H]2CC[C@H](N3CC=C(c4ccccc4)CC3)CC2)nc2ccccc12
- pIC50 [1]: 5.08

Compound: O=c1[nH]c(C2=CC(N3CC=C(c4ccccc4)CC3)CCC2)nc2ccccc12 (configuration not stated)
- pIC50 [1]: 6.80

Compound: O=c1[nH]c([C@H]2CC[C@@H](N3CC=C(c4ccccc4)CC3)CC2)nc2ccccc12
- pIC50 [1]: 5.80

Compound: Cc1cccc2c(=O)[nH]c(CCCN3CC=C(c4ccc(Cl)cc4)CC3)nc12
- pIC50 [1]: 7.80

- pIC50 [1]: 6.99
- concentration at 0.5 h [2]: 11600 ng/g
- concentration at 2 h [3]: 3900 ng/g
- concentration at 0.5 h [4]: 12500 ng/mL
- concentration at 2 h [5]: 9400 ng/mL
Compound: O=c1[nH]c(CCCN2CCC(c3ccccc3)CC2)nc2c(Cl)cccc12

- pIC50 [1]: 7.33
Compound: O=c1[nH]c(CCCN2CCC(c3ccc(F)cc3)CC2)nc2c(Cl)cccc12

- pIC50 [1]: 6.59
Compound: O=c1[nH]c(C2=C[C@H](N3CCC(c4ccc(F)cc4)CC3)CC2)nc2c(Cl)cccc12

- pIC50 [1]: 7.52
Compound: Cc1cccc2c(=O)[nH]c(C3=CC(N4CCC(c5ccc(F)cc5)CC4)CC3)nc12 (configuration not stated)

- pIC50 [1]: 7.34
Compound: Cc1cccc2c(=O)[nH]c(C3=CC(N4CCC(c5ccc(Cl)cc5)CC4)CC3)nc12 (configuration not stated)

- pIC50 [1]: 7.92
Compound: Cc1cccc2c(=O)[nH]c(C3=CC(N4CCN(c5ccc(Cl)cc5)CC4)CC3)nc12 (configuration not stated)

Compound: O=c1[nH]c(CCCN2CC=C(c3ccc(F)cc3)CC2)nc2ccccc12
- pIC50 [1]: 7.80

Compound: O=c1[nH]c(CCCN2CC=C(c3ccc(Cl)cc3)CC2)nc2ccccc12
- pIC50 [1]: 8.05

Compound: O=c1[nH]c(CCCN2CC=C(c3ccccc3)CC2)nc2c(Cl)cccc12
- concentration at 0.5 h [2]: 8000 ng/g
- concentration at 2 h [3]: 8400 ng/g
- concentration at 0.5 h [4]: 1300 ng/mL
- concentration at 2 h [5]: 1200 ng/mL

Compound: O=c1[nH]c(CCCN2CC=C(c3ccc(F)cc3)CC2)nc2c(Cl)cccc12
- concentration at 0.5 h [2]: 8400 ng/g
- concentration at 2 h [3]: 2800 ng/g
- concentration at 0.5 h [4]: 1900 ng/mL
- concentration at 2 h [5]: 1200 ng/mL
- CLint scaled at 1 h [6]: 3910 mL/min/kg

Compound: O=c1[nH]c(N2CCC(N3CC=C(c4ccccc4)CC3)C2)nc2ccccc12 (configuration not stated)
- pIC50 [1]: 6.52

Compound: Cc1cccc2c(=O)[nH]c(C3=CC(N4CC=C(c5ccc(F)cc5)CC4)CC3)nc12 (configuration not stated)
- pIC50 [1]: 7.60

- pIC50 [1]: 7.60
- concentration at 0.5 h [2]: 1300 ng/g
- concentration at 2 h [3]: 2200 ng/g
- concentration at 0.5 h [4]: > 20100 ng/mL
- concentration at 2 h [5]: > 20400 ng/mL
Compound: O=c1[nH]c(C2=CC(N3CCN(c4ccc(Cl)cc4)CC3)CC2)nc2ccccc12 (configuration not stated)

- pIC50 [1]: 7.60
Compound: O=c1[nH]c(C2=CC(N3CCN(c4ccc(F)cc4)CC3)CC2)nc2c(Cl)cccc12 (configuration not stated)

Compound: O=c1[nH]c(N2CC(N3CC=C(c4ccccc4)CC3)C2)nc2ccccc12
- pIC50 [1]: 6.30

Compound: Cc1cccc2c(=O)[nH]c(CCCN3CC=C(c4ccc(F)cc4)CC3)nc12
- pIC50 [1]: 8.10

Compound: O=c1[nH]c(C2=CC(N3CC=C(c4ccccc4)CC3)CC2)nc2ccccc12 (racemic)
- pIC50 [1]: 7.80

Compound: O=c1[nH]c(C2CCCC(N3CC=C(c4ccccc4)CC3)C2)nc2ccccc12 (racemic)
- pIC50 [1]: 5.74

Compound: O=c1[nH]c(C2CCC(N3CCC(c4ccccc4)CC3)C2)nc2ccccc12 (stereo in doubt; cis)
- pIC50 [1]: 6.36

Compound: O=c1[nH]c(C2CCC(N3CCC(c4ccccc4)CC3)C2)nc2ccccc12 (stereo in doubt; trans)
- pIC50 [1]: 6.26

— ChEMBL document CHEMBL1139823, “Rational design of conformationally restricted quinazolinone inhibitors of poly(ADP-ribose)polymerase” (Bioorg Med Chem Lett, 2007)
